Assay [1] is described as follows: Her2 expression decrease, cell viability multiplex – SKBR3 breast tumor cells, AlphaScreen, ATP viability, primary screen (AID 461;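 active = Her2 level under about 52% in both replicate screens, with viability over 70% of control, limit read from the data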;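 for Her2 level: lower value means less Her2 protein in the cells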;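 for viability: percent of carrier control wells set as 100% viability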). The note with it: SKBR3 Her2 protein level, 18-24 h, measured here: SKBR3 viability, ATP luminescence, at 10 µM. Background: Bead proximity is the source of the signal in Alpha formats.
Assay [2] addresses Receptor tyrosine-protein kinase erbB-2 (Homo sapiens) (UniProt P04626). The assay is described as above. The settings on record: 18-24 h, at 10 µM, stronger effect = lower value.
The nature of assay [3]: reduced viability of SK-BR-3 breast cancer cells – cell-based, 24 h, human, pilot screen (AID 572;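 active = viability at or below 10% of carrier control in both of two separate runs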;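 note: compound exposure lasted between 18 and 24 h rather than exactly 24 h; 100% = carrier-treated control wells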). The note with it: SK-BR-3 viability, CellTiter-Glo luminescence, at 10 µM, stronger effect = lower value. A general note: In ATP-based viability assays light output follows the ATP content of the culture.
Assay [4] is described as follows: HUVEC growth inhibition – cell-based, human, primary screen (AID 575).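 Note: 100% = median of untreated cell wells with 0.1% DMSO on each plate.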 The note with it: HUVEC proliferation, CellTiter-Glo luminescence, 72 h; at 10 µM; stronger effect = lower value. An outline of the steps: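 Test system: primary human umbilical vein endothelial cells; medium: endothelial basal medium with 2% FBS plus growth supplements; dosing: 10 µM compound only; times: 72 h treatment at 37 °C; signal: CTG luminescence; read-out: % viability relative to median vehicle-well signal on each plate; control set: vehicle and MePR control wells; plate: 384-well, collagen-coated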

Assay [5] is described as follows: H69AR cell proliferation blockers – human, duplicate replicates, primary screen (AID 580;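 active = viability at or under a set limit in both replicates, limit being median viability minus 3 SD, cut at about 48% in these data, passing the limit was not always enough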;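 note: 100% = mean luminescence of untreated wells and 0% = no signal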). The settings on record: H69AR lung tumor cells viability, ATP luminescence, 72 h; at 10 µM; stronger effect = lower value.
The nature of assay [6]: MRP1 drug-resistance reversers in H69AR cells – cell-based, doxorubicin co-treatment, pilot screen (AID 601;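 active = viability loss from added drug above about 55%, and viability with drug at most 40%, in both replicates, limit read from the data, passing the limit was not always enough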). The note with it: CellTiter-Glo, 72 h, at 10 µM; for differential viability (reversal): stronger effect = higher value.
Assay [7] in a line: yeast transport mutant growth inhibition pilot in 384-well plates, post-Golgi transport modulator project (AID 636; in the data active = inhibition above about 31%). The note with it: absorbance 615 nm, about 18 h, stronger effect = higher value.
A short description of assay [8]: growth suppression of yeast trafficking mutant, preliminary HTS, modulators of trafficking downstream of Golgi apparatus project, 1536-format plate, OD 615 nm (AID 637; in the data active = inhibition above about 30%). The settings on record: yeast transport mutant growth, absorbance 615 nm, 18 h; stronger effect = higher value.
Where [9] appears, read: H69AR cells + 2 uM doxorubicin, measured here: viability with 2 uM doxorubicin, stronger effect = lower value.
[10] abbreviates: H69AR cells, compound alone cytotoxicity.

This note sets out measurements from PubChem BioAssay.

Calls of active or inactive are those of the source.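 Rule for the calls, unless noted: active = viability at or below 30% in both replicate assays; inconclusive = viability at or below 30% in just one of the two assays; inactive = the rest.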

The viability is a read-out of living cells in per cent, often relative to untreated cells. The term inhibition denotes the relative decrease from the control value, in per cent.

Sequence of Receptor tyrosine-protein kinase erbB-2 (Homo sapiens) (P04626 whole entry, looked up): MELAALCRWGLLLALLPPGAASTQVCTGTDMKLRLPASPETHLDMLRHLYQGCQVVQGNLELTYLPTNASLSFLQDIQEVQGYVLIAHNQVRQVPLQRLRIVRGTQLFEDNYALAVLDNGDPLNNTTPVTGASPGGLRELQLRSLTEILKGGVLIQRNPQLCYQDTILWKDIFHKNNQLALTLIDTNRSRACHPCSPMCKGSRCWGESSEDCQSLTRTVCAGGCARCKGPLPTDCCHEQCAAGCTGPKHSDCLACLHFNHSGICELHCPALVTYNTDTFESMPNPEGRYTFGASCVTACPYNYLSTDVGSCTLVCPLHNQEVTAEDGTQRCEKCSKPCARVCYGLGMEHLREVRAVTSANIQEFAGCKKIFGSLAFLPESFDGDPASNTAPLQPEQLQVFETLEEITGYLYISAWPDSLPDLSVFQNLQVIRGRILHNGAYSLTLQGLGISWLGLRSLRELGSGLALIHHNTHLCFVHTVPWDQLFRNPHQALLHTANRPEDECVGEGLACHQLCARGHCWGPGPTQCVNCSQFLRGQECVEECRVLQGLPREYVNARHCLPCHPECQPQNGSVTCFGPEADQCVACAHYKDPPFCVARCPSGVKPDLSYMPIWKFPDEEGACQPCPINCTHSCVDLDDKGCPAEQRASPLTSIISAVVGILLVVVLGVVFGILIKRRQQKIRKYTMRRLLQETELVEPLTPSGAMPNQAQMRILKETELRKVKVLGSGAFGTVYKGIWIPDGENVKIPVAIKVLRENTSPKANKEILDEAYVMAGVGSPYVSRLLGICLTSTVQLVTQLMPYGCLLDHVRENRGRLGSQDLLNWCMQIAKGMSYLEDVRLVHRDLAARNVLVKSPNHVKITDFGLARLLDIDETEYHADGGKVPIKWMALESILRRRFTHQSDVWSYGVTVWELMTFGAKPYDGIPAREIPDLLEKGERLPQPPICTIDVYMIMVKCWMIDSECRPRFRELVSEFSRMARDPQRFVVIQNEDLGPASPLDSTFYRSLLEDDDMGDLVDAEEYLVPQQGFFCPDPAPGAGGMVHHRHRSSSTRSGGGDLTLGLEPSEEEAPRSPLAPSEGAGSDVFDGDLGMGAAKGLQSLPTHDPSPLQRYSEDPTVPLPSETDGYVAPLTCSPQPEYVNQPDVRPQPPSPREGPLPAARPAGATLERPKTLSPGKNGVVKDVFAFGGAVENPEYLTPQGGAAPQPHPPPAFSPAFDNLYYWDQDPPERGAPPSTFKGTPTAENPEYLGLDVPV

Consider `CC(n1cnnn1)C12CC3CC(CC(C3)C1)C2` (stereo not given), for which the viability is 88.5% in assay [1]; 88.5% (inactive) in assay [3]; 93.4% (inactive) in assay [4]; 96% (inactive) in assay [5]; 84.7% in assay [6] (setting [9]); 96% in assay [6] (setting [10]). In addition, the Her2 level in assay [2] was 96% (inactive). Also, the differential viability (reversal) in assay [6] (H69AR cells + 2 uM doxorubicin) was 11.3% (inactive). Moreover, the figures for the inhibition in assay [7] and in assay [8] were -1.2% (inactive) and 1.97% (inactive), respectively.

As to `O=C(CN1CCN(c2cccc(Cl)c2)CC1)N1CCCC1`, the viability in assay [1] is 105%; in assay [3] it was 105% (inactive); in assay [4], 110% (inactive); in assay [5], 78.8% (inactive); in assay [6] (setting [9]), 81.5%; in assay [6] (setting [10]), 78.8%. The Her2 level in assay [2] is 102% (inactive). For the same compound, in assay [6] (H69AR cells + 2 uM doxorubicin), the differential viability (reversal) is -2.74% (inactive). The inhibition was -6.75% (inactive) in assay [7] and -7.46% (inactive) in assay [8].

As to `CCC(C)(C)NC(=O)C(OC(=O)c1ccco1)c1ccccc1OC` (stereo not given), the viability in assay [1] was 99%; in assay [3] it was 99% (inactive); in assay [4], 91.4% (inactive); in assay [5] it was 106% (inactive); in assay [6] (setting [9]), 87.2%; in assay [6] (setting [10]), 106%. The Her2 level in assay [2] was 93% (inactive). Besides, the differential viability (reversal) in assay [6] (H69AR cells + 2 uM doxorubicin) is 18.8% (inactive). Moreover, the inhibition in assay [7] was -3.65% (inactive); in assay [8] it was -5% (inactive).

Regarding `CCc1nc2sc3c(c2c(=O)o1)CCCC3`, the viability was 102% in assay [1]; 102% (inactive) in assay [3]; 82.1% (inactive) in assay [4]; 96.3% (inactive) in assay [5]; 96.6% in assay [6] (setting [9]); 96.3% in assay [6] (setting [10]). Further, in assay [2], the Her2 level is 81% (inactive). Besides, the differential viability (reversal) in assay [6] (H69AR cells + 2 uM doxorubicin) was -0.255% (inactive). For the same compound, the inhibition was -7.5% (inactive) in assay [7] and -9.84% (inactive) in assay [8].

Take `COc1ccc(OC)c(S(=O)(=O)NCCC2=CCCCC2)c1`: the viability was 77% in assay [1]; 77% (inactive) in assay [3]; 106% (inactive) in assay [4]; 96.6% (inactive) in assay [5]; 102% in assay [6] (setting [9]); 96.6% in assay [6] (setting [10]). In addition, the Her2 level in assay [2] was 87.5% (inactive). In assay [6] (H69AR cells + 2 uM doxorubicin), the differential viability (reversal) is -5.82% (inactive). Further, the results for the inhibition in assay [7] and in assay [8] were -6.89% (inactive) and -3.77% (inactive), respectively.

On to `Cc1cccc(N2CCN(C(=O)Cn3ccc4ccccc4c3=O)CC2)c1C`, for which the viability in assay [1] is 90.5%; in assay [3], 90.5% (inactive); in assay [4], 94.1% (inactive); in assay [5], 95% (inactive); in assay [6] (setting [9]) it was 96.2%; in assay [6] (setting [10]), 95%. Also, the Her2 level in assay [2] is 81% (inactive). Moreover, the differential viability (reversal) in assay [6] (H69AR cells + 2 uM doxorubicin) was -1.24% (inactive). In addition, the figures for the inhibition in assay [7] and in assay [8] were -4.34% (inactive) and -2.91% (inactive), respectively.

Consider `COC(=O)c1cnn2c(C(F)(F)F)cc(-c3ccco3)nc12`, for which the viability in assay [1] was 99%; in assay [3] it was 99% (inactive); in assay [4], 79.9% (inactive); in assay [5] it was 64.8% (inactive); in assay [6] (setting [9]) it was 76.5%; in assay [6] (setting [10]), 64.8%. In addition, the Her2 level in assay [2] is 80% (inactive). Further, the differential viability (reversal) in assay [6] (H69AR cells + 2 uM doxorubicin) was -11.7% (inactive). The inhibition in assay [7] was -4.61% (inactive); in assay [8] it was 0.82% (inactive).

Take `C=CCOC(=O)C1=C(C)OC(N)=C(C#N)C1c1ccc2c(c1)OCO2` (stereo not given): the viability in assay [1] is 107%; in assay [3] it was 107% (inactive); in assay [4] it was 98.2% (inactive); in assay [5], 94.5% (inactive); in assay [6] (setting [9]), 86.9%; in assay [6] (setting [10]) it was 94.5%. Moreover, the Her2 level in assay [2] is 90.5% (inactive). The differential viability (reversal) in assay [6] (H69AR cells + 2 uM doxorubicin) was 7.53% (inactive). Also, the results for the inhibition in assay [7] and in assay [8] were -4.32% (inactive) and -4.44% (inactive), respectively.

Consider `COc1ccc(CCNC(=O)COc2ccc(S(=O)(=O)N3CCOCC3)cc2)cc1`, for which the viability in assay [1] is 98%; in assay [3], 98% (inactive); in assay [4], 102% (inactive); in assay [5] it was 95.1% (inactive); in assay [6] (setting [9]) it was 88.9%; in assay [6] (setting [10]), 95.1%. For the same compound, the Her2 level in assay [2] is 87% (inactive). For the same compound, the differential viability (reversal) in assay [6] (H69AR cells + 2 uM doxorubicin) is 6.25% (inactive). In addition, the inhibition was -6.76% (inactive) in assay [7] and 0% (inactive) in assay [8].

As for `Cc1cccc(CCNC(=O)CCc2nc(-c3ccccc3F)no2)c1`, the viability in assay [1] is 91.5%; in assay [3] it was 91.5% (inactive); in assay [4], 89.1% (inactive); in assay [5] it was 93.5% (inactive); in assay [6] (setting [9]) it was 83.7%; in assay [6] (setting [10]), 93.5%. Also, the Her2 level in assay [2] was 104% (inactive). For the same compound, in assay [6] (H69AR cells + 2 uM doxorubicin), the differential viability (reversal) is 9.82% (inactive). Besides, the inhibition in assay [7] is -2.37% (inactive); in assay [8] it was -5% (inactive).

Regarding `COCCn1c(SCC(=O)Nc2sc(C)c(C)c2C#N)nnc1C(C)C`, the viability in assay [1] was 98%; in assay [3] it was 98% (inactive); in assay [4], 96% (inactive); in assay [5], 89.6% (inactive); in assay [6] (setting [9]), 92.8%; in assay [6] (setting [10]), 89.6%. Also, the Her2 level in assay [2] is 92.5% (inactive). For the same compound, in assay [6] (H69AR cells + 2 uM doxorubicin), the differential viability (reversal) was -3.22% (inactive). For the same compound, the inhibition is -0.13% (inactive) in assay [7] and -4.35% (inactive) in assay [8].

As for `CC1C=CC(C)C(C(=O)O)C1C(=O)O` (stereo not given), the viability in assay [1] was 103%; in assay [3], 103% (inactive); in assay [4] it was 97.6% (inactive); in assay [5] it was 93% (inactive); in assay [6] (setting [9]), 98.3%; in assay [6] (setting [10]) it was 93%. Moreover, the Her2 level in assay [2] was 93% (inactive). Also, the differential viability (reversal) in assay [6] (H69AR cells + 2 uM doxorubicin) is -5.29% (inactive). The inhibition in assay [7] was -0.65% (inactive); in assay [8], -5.67% (inactive).

In the case of `COc1ccc(/C(O)=C2/C(=O)C(=O)N(CCCN(C)C)C2c2ccc(Cl)cc2)cc1OC` (stereo not given), the viability in assay [1] is 101%; in assay [3], 101% (inactive); in assay [4], 103% (inactive); in assay [5], 103% (inactive); in assay [6] (setting [9]) it was 105%; in assay [6] (setting [10]) it was 103%. Further, in assay [2], the Her2 level was 97.5% (inactive). Also, in assay [6] (H69AR cells + 2 uM doxorubicin), the differential viability (reversal) was -1.86% (inactive). In addition, the inhibition in assay [7] is 0.4% (inactive); in assay [8], -3.39% (inactive).

As for `Cc1ccc(C)c(N2CCN(C(=O)c3ccc(CS(=O)(=O)c4ccccc4C)o3)CC2)c1`, the viability in assay [1] is 82%; in assay [3] it was 82% (inactive); in assay [4] it was 50.8% (inactive); in assay [5] it was 11.8% (active); in assay [6] (setting [9]), 50.9%; in assay [6] (setting [10]), 11.8%. Also, the Her2 level in assay [2] was 66.5% (inactive). Moreover, the differential viability (reversal) in assay [6] (H69AR cells + 2 uM doxorubicin) was -39.1% (inactive). The inhibition is -3.16% (inactive) in assay [7] and 1.27% (inactive) in assay [8].
